Screening results deposited in PubChem BioAssay by several laboratories.
An excerpt weighted towards active compounds, which were near 1.5% of everything screened.
CSN deneddyl inh – inhibitors of CSN-mediated cullin deneddylation, primary screen, biochemical, fluorescence polarization, uHTS | COP9 signalosome complex subunit 5 (Homo sapiens), Q92905 | Purified CSN, SCF-Nedd8-OG deneddylation | inhibition, % at 12.5 µM | 360,000 tested, 0.38% active;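 active means pattern-corrected inhibition above about 35%, with an unprinted fluorescence ratio check between 0.5 and 1.5, limit read from the data, passing the limit was not always enough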;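 further: 0% = enzyme with substrate and 100% = substrate without enzyme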
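Test system: Human Csn5 produced in HEK293T cells | Compound: 12.5 µM single point | Times: 90 min, room temperature | Signal: Fluorescence polarization readout | Read-out basis: % inhibition of substrate cleavage by Csn5 | Controls: no-enzyme wells high, enzyme-with-substrate wells low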
HNF4A DNA FP – change in binding of human HNF4A to DNA, primary screen, biochemical, fluorescence polarization, FITC-DNA; activity change, % at 10 µM; 1 h; AID 1224865, 2016; 360,000 tested, 0.3% active; Hepatocyte nuclear factor 4-alpha (Homo sapiens), P41235; in the data active means activity change above about 30%, passing the limit was not always enough
TPT1 inh – Candida albicans TPT1 enzyme inhibitors, primary screen, biochemical, fluorescence polarization. recombinant caTPT1, FP RNA substrate dephosphorylation. inhibition, % at 5 µM. 300,000 tested, 0.81% active. AID 1962, 2009. tRNA 2'-phosphotransferase TPT1 (Candida albicans SC5314);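 active means inhibition above the mean of all tested compounds plus 3 SD, set per screening campaign, cut at about 24% in these data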;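 further: plate controls were DMSO alone for no effect and ferristatin control at 100 nM for full effect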
Rpn11 block – Rpn11 (PSMD14) deubiquitinase inhibitors, primary screen, biochemical, fluorescence polarization, uHTS; 26S proteasome non-ATPase regulatory subunit 14 (Homo sapiens), O00487; human 26S proteasome, Ub4-pepOG fluorescence polarization; 20S core pre-blocked with epoxomicin; calls only at 20 µM; 360,000 tested, 0.59% active; AID 588493, 2011;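 active means inhibition at 20 µM, scaled to each plate's controls, above about 33%, limit read from the data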
Rpn11 inh conf – Rpn11 (PSMD14) deubiquitinase inhibitors, confirmation, biochemical, fluorescence polarization, single concentration. shares compounds with Rpn11 block. purified human 26S proteasome, Ub4-pepOG fluorescence polarization; proteasome pretreated with epoxomicin. inhibition, % at 20 µM. 1,900 tested, 29% active. AID 602318, 2012
MMP-2 counter – MMP-2 enzyme inhibition, confirmation, counter-screen for RPN11 inhibitor project, biochemical, fluorescence, single concentration; shares compounds with Rpn11 block; recombinant MMP-2, FRET peptide cleavage fluorescence; inhibition, % at 20 µM; 1,900 tested, 4% active; AID 602330, 2012;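 further: human MMP-2 activated beforehand with APMA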
Thrombin FP – bovine thrombin protease inhibition, confirmation, counter-screen for Rpn11 inhibitor project, biochemical, fluorescence polarization, single concentration; bovine thrombin cleavage of Ub4-pepOG; shares compounds with Rpn11 block; inhibition, % at 20 µM; 1,900 tested, 13% active;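 active means mean inhibition at least 40% at 20 µM, or signal 3 deviations below plate average, so some actives read negative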;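 further: plate controls were thrombin with DMSO for no effect and buffer wells lacking thrombin for full effect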
Target sequence (P00735 whole entry, looked up): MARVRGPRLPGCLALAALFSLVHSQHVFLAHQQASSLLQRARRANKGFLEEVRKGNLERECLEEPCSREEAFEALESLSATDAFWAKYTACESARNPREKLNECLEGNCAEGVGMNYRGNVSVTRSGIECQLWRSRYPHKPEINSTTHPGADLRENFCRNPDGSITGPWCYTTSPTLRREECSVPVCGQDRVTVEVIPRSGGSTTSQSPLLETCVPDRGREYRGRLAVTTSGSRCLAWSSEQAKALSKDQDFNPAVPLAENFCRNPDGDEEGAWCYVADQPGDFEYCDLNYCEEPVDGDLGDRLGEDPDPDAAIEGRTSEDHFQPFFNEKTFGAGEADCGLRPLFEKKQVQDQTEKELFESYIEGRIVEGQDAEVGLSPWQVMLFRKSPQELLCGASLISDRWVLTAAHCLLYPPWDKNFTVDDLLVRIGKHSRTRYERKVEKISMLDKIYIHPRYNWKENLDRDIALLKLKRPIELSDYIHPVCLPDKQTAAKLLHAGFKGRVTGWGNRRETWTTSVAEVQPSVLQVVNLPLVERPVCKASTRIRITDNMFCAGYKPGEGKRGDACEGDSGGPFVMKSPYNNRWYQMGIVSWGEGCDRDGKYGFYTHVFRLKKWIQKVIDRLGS
* = called active by the depositor; i = inactive; . = no result given; + = active, no number. Unless noted, no stated cut-off is given here; in the data, active means inhibition above about 40%; inactive means the rest.

SMILES	CSN deneddyl inh	HNF4A DNA FP	TPT1 inh	Rpn11 block	Rpn11 inh conf	MMP-2 counter	Thrombin FP
COC(=O)c1ccc2c(c1)NC(=O)C(N(CC(C)C)CC(C)C)S2 (centres undefined)	-3	47*	1	+	17	-30	10
CCCCOC(=O)Nc1nnc(CCOCC)s1	-1	4	0	+	-1	-15	-3
CCOc1ccc(C(=O)CCC(=O)N2CCN(c3ncccn3)CC2)cc1	14	19	5	+	43*	37	35
CCOc1ccccc1C(=O)NCC(=O)OCC(=O)N1CCCC1	0	1	.	i	.	.	.
COCCn1c(=NC(=O)c2cc(-c3cccs3)nc3ccccc23)sc2cc(S(N)(=O)=O)ccc21	0	7	15	+	20	32	10
O=C1c2ccccc2-c2onc3c(N4CCN(CCO)CC4)cc(N4CCN(C(=O)c5ccco5)CC4)c1c23	8	5	-11	+	+	-92	+
CCOC(=O)c1cc2occc2n1Cc1c(F)cccc1Cl	5	16	11	+	17	-9	3
N#C/C(=C\c1ccc(C(=O)O)cc1)c1ccccn1	3	-3	-4	i	.	.	.
Cc1ccc(-c2c(C)c(-c3ccc(F)cc3)nc(N)c2C#N)o1	3	6	-2	+	2	-21	-1
C=CCNC(=O)c1cc(-c2ccccc2)sc1N	13	11	.	.	.	.	.
Cc1ccc(Cc2c(-c3ccco3)nc3c(C)cc(Br)cn23)cc1	18	7	.	i	.	.	.
S=C(Nc1cc(Cl)ccc1Oc1ccccc1)N1CCN(c2ccccn2)CC1	-1	8	.	+	-8	47*	-3
O=C(CCl)NC1(C(=O)O)CCCC1	-1	12	.	i	.	.	.
COc1ccc2nc(C)cc(SCC(=O)N/N=C/c3c(OC)ccc4ccccc34)c2c1	44*	17	-1	+	10	-43	6
CCN(C(=O)COC(=O)c1nccnc1N)c1cccc2ccccc12	5	7	.	i	.	.	.
CCCSc1nnc(CN2CCOCC2)n1C	-2	-6	0	+	-12	-49	-18
CCCCN1CCNC[C@@H]1c1ccccc1	10	-2	.	i	.	.	.
O=C(CCCN1C(=O)/C(=C/c2cccs2)SC1=S)NNC(=O)c1ccncc1	12	3	2	+	-7	20	1
COc1cc(/C=N/NC(=O)c2cccc([N+](=O)[O-])c2)cc(OC)c1O	4	0	0	i	.	.	.
COc1ccc(N2C(=O)c3ccccc3NC23CCCC3)cc1	-1	-3	-2	+	-5	-36	0
N#C/C(=C(/O)COC(=O)CSc1ccc2ccccc2c1)c1nc2ccccc2[nH]1	12	15	15	+	31	-48	25
COc1ccc(Cc2c(-c3ccc(C)cc3)nc3c(C)cc(Br)cn23)c(C)c1	8	18	.	+	22	16	13
O=C(N/N=C/c1ccc(Cl)cc1Cl)c1ccc2nc[nH]c2c1	2	0	1	+	63*	-38	37
Fc1ccccc1-c1nc(-c2ccccc2)no1	-1	0	1	+	6	11	-9
CC(=O)N(/N=C1\Sc2ccccc2C1=O)c1ccccc1C	28	25	3	+	5	-44	9
SMILES	CSN deneddyl inh	HNF4A DNA FP	TPT1 inh	Rpn11 block	Rpn11 inh conf	MMP-2 counter	Thrombin FP
Clc1ccc(Br)cc1-c1nc(-c2ccncc2)no1	-2	5	0	+	32	21	-4
COc1cc(C=C2NC(=O)NC2=O)ccc1O	-1	-2	.	i	.	.	.
C[C@@H]1COC(=O)[C@@H](Cc2ccc(F)cc2)C/C=C\C[C@@H](CC(=O)NCCO)C(=O)N1	-4	2	.	i	.	.	.
Cc1nc(SCc2nc3ccc(Br)cc3[nH]2)c2oc3ccccc3c2n1	12	0	.	+	44*	-19	16
O=C(CSc1nnc2c(n1)[nH]c1ccc(F)cc12)OCc1ccccc1	-7	0	-4	+	-5	7	-10
c1csc(CCCN2CCCCC2)c1	-8	3	.	i	.	.	.
Cc1nnc(NNS(=O)(=O)c2ccc(Cl)cc2)[nH]c1=O	-2	-4	4	i	.	.	.
Cc1ccc(CNc2ccc(N3CCN(C)CC3=O)cc2)cc1	-3	-7	.	i	.	.	.
Cc1nc(NC(=O)c2ccco2)sc1-c1csc(Nc2ccc(Cl)cc2)n1	104	5	-4	+	12	35	-5
CC1CCCN(S(=O)(=O)c2ccc(Br)s2)C1 (centres undefined)	-5	17	6	+	8	-34	6
COc1ccc(Br)c(C(=O)NNC(=O)c2ccc(NS(=O)(=O)c3cccs3)cc2)c1	6	-2	0	i	.	.	.
Cc1ccc([C@H]2C[C@@H](n3cc(COC(=O)c4ccccc4)nn3)[C@H](O)CN2C(=O)c2cccs2)cc1	1	0	.	i	.	.	.
O=C(N/N=C/c1cn(-c2ccccc2)nc1-c1ccc2c(c1)OCCO2)c1ccncc1	7	0	0	+	15	-8	-7
O=[N+]([O-])c1ccc(NN=Cc2cccc(O)c2)nc1	-1	3	.	i	.	.	.
NC(=O)C1CCN(CC(=O)Nc2cc(S(=O)(=O)N3CCOCC3)ccc2N2CCCC2)CC1	-2	4	.	i	.	.	.
Oc1c(Cl)cc(CN2CCOCC2)c2cccnc12	-1	6	.	i	.	.	.
Cc1ccc(-c2nc(CN3CCCCC3CCN3CCCC3=O)c(C)o2)o1 (centres undefined)	-5	15	1	+	18	5	16
COc1ccc(-c2cc(-c3ccc(C)cc3)nc(SCc3nnc(-c4ccccc4)o3)c2C#N)cc1OC	18	11	1	+	-4	-21	-8
N#Cc1ccc(OCC(=O)NCCCn2ccnc2)cc1	-2	-2	.	i	.	.	.
